Measured values from ChEMBL document CHEMBL5226356, “Ring Size as an Independent Variable in Cyclooligomeric Depsipeptide Antiarrhythmic Activity” (ACS Med Chem Lett, 2021).
Activity calls are given as the source filed them. The rule behind the calls is not given here.

Legend:
[1] = target: Ryanodine receptor 2 (Mus musculus) (UniProt E9Q401); test: Inhibition of RyR2 in Casq2 gene knockout mouse cardiomyocytes assessed as reduction in calcium sparks frequency at 25 uM incubated for 10 mins; assay type: cell-based; conditions: Cardiomyocyte
In short: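 Isolated ventricular cardiomyocytes permeabilized with saponin, which opens the sarcolemma but leaves the SR membrane intact. Cells incubated 10 min with 25 μM compound or DMSO vehicle. RyR2 activity read as spontaneous Ca2+ spark frequency and compared to vehicle; statistics by one-way ANOVA with Tukey's posthoc test.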

[2] = Kinetic solubility of the compound in phosphate buffer at pH 7.4 at 25 uM incubated for 2 hrs by nephelometry; assay type: physicochemical; conditions: pH 7.4, 2 h
[3] = Kinetic solubility of the compound in Hanks Bile Salt Solution at 25 uM incubated for 2 hrs by nephelometry; assay type: ADME
[4] = target: Ryanodine receptor 2 (Mus musculus) (UniProt E9Q401); test: Inhibition of RyR2 in Casq2 gene knockout mouse cardiomyocytes assessed as reduction in calcium sparks frequency at 25 uM incubated for 60 mins; assay type: cell-based; conditions: Cardiomyocyte
In short: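 Isolated ventricular cardiomyocytes were permeabilized with saponin, which opens the sarcolemma but leaves the SR membrane intact. Cells were incubated with 25 μM compound or DMSO vehicle for 60 min (extended from the 10 min screen). RyR2 activity was read as the frequency of Ca2+ sparks relative to vehicle. Statistics were one-way ANOVA with Tukey's post hoc test.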

Ryanodine receptor 2 = Ryanodine receptor 2 (Mus musculus, UniProt E9Q401); test: Inhibition of RyR2 in Casq2 gene knockout mouse cardiomyocytes assessed as reduction in calcium sparks frequency incubated for 30 mins; assay type: cell-based, Cardiomyocyte
In short: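 Saponin-permeabilized isolated ventricular cardiomyocytes (sarcolemma opened, SR membrane intact) incubated 30 min with compound across a concentration range for concentration-response curves. Read-out is frequency of spontaneous Ca2+ sparks, used as a measure of RyR2 activity. DMSO served as vehicle.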

Ryanodine receptor 2 (Mus musculus), sequence (E9Q401 whole entry): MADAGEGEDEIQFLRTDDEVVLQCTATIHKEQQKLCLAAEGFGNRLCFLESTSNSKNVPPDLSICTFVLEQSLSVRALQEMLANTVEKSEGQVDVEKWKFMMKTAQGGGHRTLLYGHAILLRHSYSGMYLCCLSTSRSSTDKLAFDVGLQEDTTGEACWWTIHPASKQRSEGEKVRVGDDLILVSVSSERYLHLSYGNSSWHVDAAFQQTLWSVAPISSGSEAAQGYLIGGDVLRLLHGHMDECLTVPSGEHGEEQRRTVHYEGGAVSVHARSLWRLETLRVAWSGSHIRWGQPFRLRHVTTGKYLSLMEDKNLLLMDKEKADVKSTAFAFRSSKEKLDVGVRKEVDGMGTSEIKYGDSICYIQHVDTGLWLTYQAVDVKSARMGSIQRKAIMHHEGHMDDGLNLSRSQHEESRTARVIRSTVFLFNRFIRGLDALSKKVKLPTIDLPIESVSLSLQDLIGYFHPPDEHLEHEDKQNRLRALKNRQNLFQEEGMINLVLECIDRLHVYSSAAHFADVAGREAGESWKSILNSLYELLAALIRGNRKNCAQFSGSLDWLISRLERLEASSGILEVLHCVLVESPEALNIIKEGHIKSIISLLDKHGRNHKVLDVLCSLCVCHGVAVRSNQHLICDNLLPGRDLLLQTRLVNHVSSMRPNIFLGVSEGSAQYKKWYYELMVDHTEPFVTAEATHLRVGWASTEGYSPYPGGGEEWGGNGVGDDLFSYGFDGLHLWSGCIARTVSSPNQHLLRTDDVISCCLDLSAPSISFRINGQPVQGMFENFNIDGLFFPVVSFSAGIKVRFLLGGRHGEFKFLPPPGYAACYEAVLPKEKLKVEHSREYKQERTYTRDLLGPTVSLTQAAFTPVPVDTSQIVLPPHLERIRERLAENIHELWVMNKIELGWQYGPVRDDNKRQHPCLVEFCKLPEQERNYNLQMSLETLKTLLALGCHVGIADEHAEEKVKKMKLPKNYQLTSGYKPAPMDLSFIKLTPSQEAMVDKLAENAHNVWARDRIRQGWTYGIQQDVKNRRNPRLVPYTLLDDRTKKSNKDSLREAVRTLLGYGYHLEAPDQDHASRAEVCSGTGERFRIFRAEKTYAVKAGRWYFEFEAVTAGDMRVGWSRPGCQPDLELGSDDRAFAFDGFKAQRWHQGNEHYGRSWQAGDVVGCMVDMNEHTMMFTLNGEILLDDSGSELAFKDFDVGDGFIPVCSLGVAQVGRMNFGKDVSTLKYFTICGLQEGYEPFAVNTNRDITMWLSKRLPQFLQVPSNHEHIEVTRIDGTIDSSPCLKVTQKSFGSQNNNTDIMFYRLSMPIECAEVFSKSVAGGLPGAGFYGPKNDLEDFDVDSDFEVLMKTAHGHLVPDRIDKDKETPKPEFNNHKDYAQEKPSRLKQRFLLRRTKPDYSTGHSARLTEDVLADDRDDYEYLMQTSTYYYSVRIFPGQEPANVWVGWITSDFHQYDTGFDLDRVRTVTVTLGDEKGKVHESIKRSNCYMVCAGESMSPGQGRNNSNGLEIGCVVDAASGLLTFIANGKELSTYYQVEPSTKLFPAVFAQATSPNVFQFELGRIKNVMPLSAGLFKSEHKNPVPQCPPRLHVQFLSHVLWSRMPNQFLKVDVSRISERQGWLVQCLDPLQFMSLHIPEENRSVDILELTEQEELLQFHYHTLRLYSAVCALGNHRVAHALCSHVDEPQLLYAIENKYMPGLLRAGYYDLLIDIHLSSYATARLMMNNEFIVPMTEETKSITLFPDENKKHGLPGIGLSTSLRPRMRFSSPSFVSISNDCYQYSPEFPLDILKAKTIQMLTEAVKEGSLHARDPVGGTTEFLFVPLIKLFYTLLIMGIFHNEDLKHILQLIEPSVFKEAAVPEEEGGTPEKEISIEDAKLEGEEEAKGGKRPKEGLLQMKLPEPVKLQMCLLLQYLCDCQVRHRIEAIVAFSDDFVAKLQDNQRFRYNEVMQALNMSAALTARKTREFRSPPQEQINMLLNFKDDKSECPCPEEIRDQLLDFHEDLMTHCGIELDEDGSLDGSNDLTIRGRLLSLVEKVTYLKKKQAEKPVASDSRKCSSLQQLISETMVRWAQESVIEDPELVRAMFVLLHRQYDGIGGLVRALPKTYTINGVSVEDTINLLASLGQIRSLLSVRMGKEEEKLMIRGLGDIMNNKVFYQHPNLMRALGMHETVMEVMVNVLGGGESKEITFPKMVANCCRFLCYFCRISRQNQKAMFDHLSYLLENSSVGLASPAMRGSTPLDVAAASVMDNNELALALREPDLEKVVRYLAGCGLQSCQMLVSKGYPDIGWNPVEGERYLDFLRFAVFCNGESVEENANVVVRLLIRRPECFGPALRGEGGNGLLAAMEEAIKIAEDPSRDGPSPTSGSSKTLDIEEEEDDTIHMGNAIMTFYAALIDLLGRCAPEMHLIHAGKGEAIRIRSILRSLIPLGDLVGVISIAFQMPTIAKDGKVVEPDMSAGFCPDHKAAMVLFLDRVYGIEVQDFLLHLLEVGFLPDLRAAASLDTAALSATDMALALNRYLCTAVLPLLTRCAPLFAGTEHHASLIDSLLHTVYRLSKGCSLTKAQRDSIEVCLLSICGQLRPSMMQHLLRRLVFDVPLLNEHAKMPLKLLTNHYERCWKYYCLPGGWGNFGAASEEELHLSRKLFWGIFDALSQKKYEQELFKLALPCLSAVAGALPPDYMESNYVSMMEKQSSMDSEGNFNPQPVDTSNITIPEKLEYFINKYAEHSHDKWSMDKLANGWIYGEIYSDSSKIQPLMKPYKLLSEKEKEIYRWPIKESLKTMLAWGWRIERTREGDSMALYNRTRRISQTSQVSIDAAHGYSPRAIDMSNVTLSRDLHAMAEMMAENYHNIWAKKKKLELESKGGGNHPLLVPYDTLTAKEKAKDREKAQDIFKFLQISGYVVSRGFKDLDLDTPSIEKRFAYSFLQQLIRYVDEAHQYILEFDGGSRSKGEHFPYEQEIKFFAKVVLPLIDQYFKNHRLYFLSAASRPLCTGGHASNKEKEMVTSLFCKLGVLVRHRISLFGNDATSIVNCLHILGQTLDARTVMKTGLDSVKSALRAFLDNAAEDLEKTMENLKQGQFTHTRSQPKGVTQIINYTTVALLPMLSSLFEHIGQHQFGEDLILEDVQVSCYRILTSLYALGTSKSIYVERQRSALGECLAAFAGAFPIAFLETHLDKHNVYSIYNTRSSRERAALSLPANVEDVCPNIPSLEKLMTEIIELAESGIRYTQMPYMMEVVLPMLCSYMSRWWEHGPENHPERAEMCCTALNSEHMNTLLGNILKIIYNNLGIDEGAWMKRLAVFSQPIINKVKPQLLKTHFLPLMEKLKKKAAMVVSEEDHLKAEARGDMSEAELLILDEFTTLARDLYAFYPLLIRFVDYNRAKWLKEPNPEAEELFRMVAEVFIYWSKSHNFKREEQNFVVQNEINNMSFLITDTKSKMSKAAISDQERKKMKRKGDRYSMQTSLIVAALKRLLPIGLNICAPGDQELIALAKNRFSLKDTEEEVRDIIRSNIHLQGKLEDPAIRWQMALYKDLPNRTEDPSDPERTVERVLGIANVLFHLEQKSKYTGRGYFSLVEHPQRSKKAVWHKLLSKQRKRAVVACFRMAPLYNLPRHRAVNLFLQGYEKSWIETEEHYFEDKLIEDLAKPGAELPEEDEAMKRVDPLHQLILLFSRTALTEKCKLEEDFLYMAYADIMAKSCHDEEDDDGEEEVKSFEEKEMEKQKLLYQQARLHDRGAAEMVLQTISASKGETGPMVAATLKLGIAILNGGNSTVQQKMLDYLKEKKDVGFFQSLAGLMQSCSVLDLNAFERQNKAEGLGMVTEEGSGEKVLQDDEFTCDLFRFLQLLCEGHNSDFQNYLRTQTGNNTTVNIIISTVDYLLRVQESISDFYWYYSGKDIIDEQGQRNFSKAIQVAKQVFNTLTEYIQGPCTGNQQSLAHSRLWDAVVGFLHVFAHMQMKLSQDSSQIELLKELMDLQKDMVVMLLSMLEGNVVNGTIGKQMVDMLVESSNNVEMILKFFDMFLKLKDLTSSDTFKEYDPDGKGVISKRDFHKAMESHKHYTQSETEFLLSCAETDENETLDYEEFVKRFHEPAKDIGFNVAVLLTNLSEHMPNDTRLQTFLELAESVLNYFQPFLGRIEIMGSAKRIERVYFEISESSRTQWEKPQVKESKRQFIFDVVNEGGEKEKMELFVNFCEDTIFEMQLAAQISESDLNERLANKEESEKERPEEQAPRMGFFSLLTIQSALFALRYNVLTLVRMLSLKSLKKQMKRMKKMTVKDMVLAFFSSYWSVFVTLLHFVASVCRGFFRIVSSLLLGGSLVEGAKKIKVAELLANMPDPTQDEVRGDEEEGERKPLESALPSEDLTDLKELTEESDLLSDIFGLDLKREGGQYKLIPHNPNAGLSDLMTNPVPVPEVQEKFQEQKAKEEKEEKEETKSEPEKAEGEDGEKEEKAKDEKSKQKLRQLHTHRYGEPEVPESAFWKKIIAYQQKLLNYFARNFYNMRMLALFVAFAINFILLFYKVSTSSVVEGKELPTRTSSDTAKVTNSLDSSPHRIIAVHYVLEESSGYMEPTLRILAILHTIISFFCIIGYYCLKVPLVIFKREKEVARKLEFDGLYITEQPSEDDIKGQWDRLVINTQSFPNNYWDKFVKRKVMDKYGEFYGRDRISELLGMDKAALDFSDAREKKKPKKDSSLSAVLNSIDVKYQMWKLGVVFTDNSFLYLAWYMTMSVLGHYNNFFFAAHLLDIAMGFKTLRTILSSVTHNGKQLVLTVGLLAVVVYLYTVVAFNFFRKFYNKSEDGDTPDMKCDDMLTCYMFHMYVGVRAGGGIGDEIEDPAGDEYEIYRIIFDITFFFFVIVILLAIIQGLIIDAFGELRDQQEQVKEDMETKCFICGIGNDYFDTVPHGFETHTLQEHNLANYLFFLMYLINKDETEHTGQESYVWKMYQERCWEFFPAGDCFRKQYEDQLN
Ryanodine receptor 2, sequence (E9Q401 whole entry): as above

SMILES | inhibition [1] | Kinetic_solubility [2] | Kinetic_solubility [3] | inhibition [4] | IC50 (Ryanodine receptor 2)
CCCCC[C@@H]1OC(=O)[C@@H](C)N(C)C(=O)[C@H](CCCCC)OC(=O)[C@@H](C)N(C)C(=O)[C@H](CCCCC)OC(=O)[C@@H](C)N(C)C(=O)[C@H](CCCCC)OC(=O)[C@@H](C)N(C)C(=O)[C@H](CCCCC)OC(=O)[C@@H](C)N(C)C(=O)[C@H](CCCCC)OC(=O)[C@@H](C)N(C)C1=O | inactive | Soluble | Soluble | – | –
CCCCC[C@H]1OC(=O)[C@H](C)N(C)C1=O | inactive | Soluble | Soluble | – | –
CCCCC[C@@H]1OC(=O)[C@@H](C)N(C)C(=O)[C@H](CCCCC)OC(=O)[C@@H](C)N(C)C1=O | inactive | Soluble | Soluble | inactive | –
CCCCC[C@@H]1OC(=O)[C@@H](C)N(C)C(=O)[C@H](CCCCC)OC(=O)[C@@H](C)N(C)C(=O)[C@H](CCCCC)OC(=O)[C@@H](C)N(C)C(=O)[C@H](CCCCC)OC(=O)[C@@H](C)N(C)C1=O | Active | Soluble | Soluble | – | 1.89 µM
CCCCC[C@H](OC(=O)[C@@H](C)N(C)C(=O)[C@H](CCCCC)OC(=O)[C@@H](C)N(C)C(=O)OC(C)(C)C)C(=O)OCc1ccccc1 | – | – | – | inactive | –
CCCCC[C@@H]1OC(=O)[C@@H](C)N(C)C(=O)[C@H](CCCCC)OC(=O)[C@@H](C)N(C)C(=O)[C@H](CCCCC)OC(=O)[C@@H](C)N(C)C(=O)[C@H](CCCCC)OC(=O)[C@@H](C)N(C)C(=O)[C@H](CCCCC)OC(=O)[C@@H](C)N(C)C1=O | inactive | Soluble | Soluble | inactive | –
CCCCC[C@@H]1OC(=O)[C@@H](C)N(C)C(=O)[C@H](CCCCC)OC(=O)[C@@H](C)N(C)C(=O)[C@H](CCCCC)OC(=O)[C@@H](C)N(C)C1=O | Active | Soluble | Soluble | – | 3.88 µM
